ERb coact inh = ER-beta (human) coactivator binding inhibition | AID 633 | inhibition, % at 25.6 µM | TR-FRET ER-beta LBD / SRC1-Cy5 peptide binding; receptor agonist-loaded with 1 µM estradiol | 1.3% of 86,000 active;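 active = compounds whose percent inhibition of the receptor-coactivator binding signal exceeds about 50% in the single-dose screen, limit read from the data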
ERa coact pot = ER-alpha (human) coactivator binding potentiation | coactivator binding (% of control), % at 25.6 µM | 1.3% of 86,000 active | TR-FRET ERalpha-LBD/SRC-Cy5 coactivator binding, 2 h; 100 = basal binding, no effect; in the data active = activity above about 200%;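 also: binding measured in presence of low estradiol as agonist stimulus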
Pyk2 oligo antag = antagonists of human Pyk2 oligomerization; AID 1347419; z-score (the deposit names both 25 µM and 10 µM); 0.83% of 99,000 active; Q293 cells, Pyk2 FERM NanoBiT luminescence; hits give low values; Q14289;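 active = Z-score of -3 or lower, scaled per plate to the spread of control and sample wells; inactive = z-score above -3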;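 also: negative z-score means lost luminescence so less FERM oligomerization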
RORA act = activates the human nuclear receptor RORA; activation, % at 10 µM; P35398; 1.5% of 65,000 active; AID 560; CHO-K1 Gal4-RORA LBD luciferase reporter, luminescence; percent increase over mock-subtracted basal signal;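 active = activation above the mean of all tested compounds plus 3 SD, cut at about 49% in these data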
Target sequence (P35398 whole entry, looked up, the tested form may be a part): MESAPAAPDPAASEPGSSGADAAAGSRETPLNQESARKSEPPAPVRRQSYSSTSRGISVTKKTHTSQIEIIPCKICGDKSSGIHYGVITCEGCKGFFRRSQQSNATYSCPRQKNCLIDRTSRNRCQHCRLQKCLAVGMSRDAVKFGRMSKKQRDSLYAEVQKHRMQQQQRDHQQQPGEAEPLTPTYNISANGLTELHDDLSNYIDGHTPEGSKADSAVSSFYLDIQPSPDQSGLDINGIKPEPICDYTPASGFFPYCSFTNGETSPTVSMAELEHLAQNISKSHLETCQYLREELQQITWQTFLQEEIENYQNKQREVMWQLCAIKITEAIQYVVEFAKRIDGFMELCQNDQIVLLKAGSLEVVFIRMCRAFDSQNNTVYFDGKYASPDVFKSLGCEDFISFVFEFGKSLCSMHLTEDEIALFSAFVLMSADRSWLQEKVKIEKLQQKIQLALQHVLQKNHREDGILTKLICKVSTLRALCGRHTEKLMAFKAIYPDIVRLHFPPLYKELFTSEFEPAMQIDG
ERa SRC1 inh = blocks coactivator binding to human estrogen receptor alpha | P03372 | TR-FRET ER-alpha LBD / SRC-1 peptide, estradiol-bound | inhibition, % at 25.6 µM | 1.7% of 86,000 active; in the data active = inhibition above about 50%
SF-1 act = SF-1 (human) activation; activation, % at 10 µM; Q13285; 1.9% of 65,000 active; CHO-K1 Gal4-SF-1 LBD luciferase reporter; % increase over DMSO SF-1-specific signal;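 active = activation above the mean activation of all tested compounds plus 3 SD, cut at about 50% in these data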
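Assay system: CHO-K1 cells co-transfected with Gal4 DBD–human SF-1 LBD, 5xGal4 luciferase reporter; doses: 10 µM only; incubation: 20 h compound exposure at 37 °C after 1 h cell settling; signal: luciferase light emission; evaluation: percent activation versus DMSO; repeats: one test per compound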
Each line names hits and unclear results; the compound was inactive in the other large screens; [ ] = remark or other dose. In the library only some 4.8% were active in any assay of this set; here they are far more common.

CCN(CC)CCCN(Cc1cc2cc3c(cc2[nH]c1=O)OCCO3)C(=O)Nc1ccc(F)cc1	none
O=S(=O)(NC1=NCCC1)c1cccc(NS(=O)(=O)c2ccc(OC(F)(F)F)cc2)c1	none (no result: ERb coact inh, ERa coact pot, RORA act, ERa SRC1 inh, SF-1 act)
Cc1cccc(N2CCN(C(=O)Cn3nc(Cc4ccncc4)c4ccccc4c3=O)CC2)c1C	none (no result: Pyk2 oligo antag)
Cc1cc2n(n1)C(c1c[nH]c3ccccc13)Nc1ccccc1-2 (configuration not stated)	none
Cc1nc2ccc(S(=O)(=O)NCC(=O)NCCN3CCCCCC3)cc2s1	ERa SRC1 inh 57[fluorescence artefact?]
O=C1CCCN1CCCNc1ncnc2c1cnn2-c1ccc(Cl)cc1	RORA act 69 (no result: Pyk2 oligo antag)
O=C(c1cccs1)c1cn(CC(=O)N2CCc3ccccc3C2)c2ccccc12	none
O=C(Cn1ncc2c(=O)oc3ccccc3c21)Nc1nc2ccccc2s1	ERa coact pot 429 (no result: Pyk2 oligo antag)
Cc1cc(C)n2nc(SCC(=O)N(C)Cc3ccccc3)nc2n1	none
COc1ccc(CC(=O)Nc2ccc(-c3noc(-c4ccccc4OC)n3)cc2)cc1	ERa coact pot 328[fluorescence artefact?] (no result: RORA act, SF-1 act)
Nc1nc(CSc2n[nH]c(-c3ccccc3)n2)nc(Nc2ccccc2)n1	RORA act 72
CCn1c(C(=O)N2CCC(C(=O)NCCCSC3CCCCC3)CC2)cc2sccc21	none (no result: Pyk2 oligo antag)
CC1CC(C)CN(c2ncnc3c2cnn3-c2ccc(Cl)cc2)C1 (configuration not stated)	RORA act 54, SF-1 act 71 (no result: Pyk2 oligo antag)
CC(C)c1nc2oc3c(NCc4cccnc4)ncnc3c2c2c1CCC2	ERa coact pot 515[fluorescence artefact?]
Cc1[nH]nc(N2CCCCCC2)c1[N+](=O)[O-]	none (no result: RORA act, SF-1 act)
NC(=O)c1ccccc1NC(=O)/C=C/c1cccc(Cl)c1	Pyk2 oligo antag -3.2 (no result: ERb coact inh, ERa coact pot, RORA act, ERa SRC1 inh, SF-1 act)
O=C(CNC(=O)c1cccs1)c1ccc(F)cc1	none (no result: RORA act, SF-1 act)
COc1ccc(Cl)cc1C(=O)CSc1nc(N)cc(N)n1	none
COc1ccc(C2c3c(oc4ccccc4c3=O)C(=O)N2c2ccccn2)cc1 (configuration not stated)	ERa coact pot 218 (no result: Pyk2 oligo antag)
Cc1ncoc1C(=O)Nc1cccc(Cl)c1	none
O=C(Cn1cnc2c(oc3ccccc32)c1=O)c1ccccc1	ERa coact pot 265.9[fluorescence artefact?], RORA act 93.4, SF-1 act 61.3
Cc1cc(NC(=O)c2c(F)cccc2Cl)n(-c2nc3ccccc3[nH]2)n1	ERb coact inh 52 (no result: RORA act, SF-1 act)
O=c1c2ccccc2nnn1CSc1nc2cc(Cl)ccc2c(=O)n1Cc1ccco1	none (no result: Pyk2 oligo antag)
Cc1nc(Cc2nnc(SCc3nc(N)nc(Nc4ccccc4C)n3)o2)cs1	none
CCOC(=O)CSc1nn(C)c(=S)s1	ERa SRC1 inh 64.7 (no result: Pyk2 oligo antag)
CC(=O)Nc1ccc(NC(=O)COC(=O)Cc2cccs2)cc1	none (no result: RORA act, SF-1 act)
CCOC(=O)N1CCC(NC(=O)Cn2ncn3c(cc4sc(CC)cc43)c2=O)CC1	ERb coact inh 57[fluorescence artefact?] (no result: Pyk2 oligo antag)
CC(=O)C(N=Nc1ccccc1)(Sc1nnc(-c2ccccc2)n1-c1ccccc1)C(=O)Nc1ccccc1 (configuration not stated)	none (no result: ERb coact inh, ERa coact pot, RORA act, ERa SRC1 inh, SF-1 act)
CSc1ccc(/C=N/NC(=O)c2cccc(O)c2)cc1	none (no result: ERb coact inh, ERa coact pot, RORA act, ERa SRC1 inh, SF-1 act)
COC(=O)C1C(=O)C2=C(CC1C)NC(C)=C(C(=O)OC1CCCCC1)C2c1ccc(N(C)C)cc1 (configuration not stated)	ERa coact pot 223
CN(C)CC(=O)N1c2ccccc2CCc2ccc(NC(=O)c3ccc(N)cc3)cc21	ERb coact inh 69[fluorescence artefact?], ERa SRC1 inh 79
CCOc1ccc(Cn2nnc(C(=O)NCc3ccc(OC)cc3)c2N)cc1	ERa coact pot 228 (no result: Pyk2 oligo antag)
CCSc1nnc2c(n1)[nH]c1c(C)cccc12	RORA act 64
CNc1c([N+](=O)[O-])cnn1-c1ccc(C)cc1	none (no result: ERb coact inh, ERa coact pot, RORA act, ERa SRC1 inh, SF-1 act)
COCCOC(=O)C1=C(C)NC(SCC(=O)NC(C)(C)C)=C(C#N)C1c1ccco1 (configuration not stated)	none (no result: Pyk2 oligo antag)
O=C(COc1ccc2ccccc2c1)NCCNC(=O)COc1ccc2ccccc2c1	ERa coact pot 317[fluorescence artefact?] (no result: RORA act, SF-1 act)
CCCCC(=O)NC1(C(F)(F)F)C(=O)Nc2c1c(=O)n(C)c(=O)n2C (configuration not stated)	none
CC(=O)NC1C(=O)Nc2c1cccc2C(F)(F)F (configuration not stated)	none
Cc1nn(-c2ccccc2)c2c1C(O)n1c(nc3ccccc31)S2 (configuration not stated)	none (no result: ERb coact inh, ERa coact pot, ERa SRC1 inh)
CCCNc1ncnc2c1cnn2-c1ccc(OC)cc1	none (no result: Pyk2 oligo antag)
